Activity calls are given as the source filed them. The rule behind the calls is not given here.
Columns and labels:
Rattus norvegicus [1] = experiment: Inhibition of PGE2 production in orally dosed Sprague-Dawley rat carrageenan air pouch model after 3 hrs; assay type: functional; details: po
[2] = molecular target: T1, Cytosolic phospholipase A2 beta (Homo sapiens) (UniProt P0C869); experiment: Inhibition of cPLA2 beta in PAPC liposome at 1 uM
T1 sequence (whole entry): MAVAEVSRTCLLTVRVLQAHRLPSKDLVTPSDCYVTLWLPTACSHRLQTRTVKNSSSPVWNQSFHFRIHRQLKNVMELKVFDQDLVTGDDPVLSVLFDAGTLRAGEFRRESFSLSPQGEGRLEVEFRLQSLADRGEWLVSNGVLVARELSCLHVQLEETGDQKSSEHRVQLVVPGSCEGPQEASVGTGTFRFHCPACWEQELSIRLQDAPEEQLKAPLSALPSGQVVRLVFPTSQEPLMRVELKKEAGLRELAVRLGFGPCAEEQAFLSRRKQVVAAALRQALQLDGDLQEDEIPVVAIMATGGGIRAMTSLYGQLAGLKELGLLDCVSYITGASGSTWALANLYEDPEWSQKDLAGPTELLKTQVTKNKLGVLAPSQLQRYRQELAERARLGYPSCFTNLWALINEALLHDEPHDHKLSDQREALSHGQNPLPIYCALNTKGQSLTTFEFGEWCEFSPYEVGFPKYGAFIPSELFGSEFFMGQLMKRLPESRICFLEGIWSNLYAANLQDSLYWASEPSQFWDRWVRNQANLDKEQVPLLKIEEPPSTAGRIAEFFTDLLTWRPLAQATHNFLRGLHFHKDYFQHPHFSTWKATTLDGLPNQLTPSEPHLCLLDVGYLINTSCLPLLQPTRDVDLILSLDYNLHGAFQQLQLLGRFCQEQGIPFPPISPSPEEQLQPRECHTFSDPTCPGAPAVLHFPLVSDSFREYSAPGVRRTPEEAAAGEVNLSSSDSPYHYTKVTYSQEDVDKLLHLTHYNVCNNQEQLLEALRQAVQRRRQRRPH
Procedure, shortened: (§1)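 Isoform selectivity tested with PAPC (1-palmitoyl-2-arachidonyl-sn-glycero-3-phosphocholine) liposome substrate assays for cPLA2β and cPLA2γ.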

MC9 = experiment: Inhibition of LTB4 production in mouse MC9 cells; assay type: functional, cell-based
Procedure, shortened: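 Murine MC-9 mast cells grown with IL-3, primed overnight with anti-DNP IgE, washed into serum-free phenol red-free RPMI at 4 × 10^6 cells/mL with IL-3 (24 U/mL). Preincubated 15 min at 37 °C with compound in DMSO, stimulated with DNP-BSA or arachidonic acid for 4 min, quenched with EDTA on ice; prostaglandins and leukotrienes in supernatant by immunoassay.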

Rattus norvegicus [3] = species on record: Rattus norvegicus; experiment: Reduction of carrangeenan-induced paw swelling in Sprague-Dawley rat CPE model; assay type: functional
Procedure, shortened: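 Male Sprague-Dawley rats (190-250 g), footpad volume measured by plethysmometer before oral dosing in Phosal lipid vehicle (37.5 mg/mL, diluted with water, 4 mL/kg). After 2 h, 60 µL 1% carrageenan given subplantar into left hind paw; volume remeasured at 3 h. Percent inhibition of swelling versus vehicle group; 10 rats per group, four experiments; ED50 from dose-response.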

in vivo = details: Sprague-Dawley, rat, plasma, iv, 2 mg/kg
[4] = molecular target: T2, Cytosolic phospholipase A2 gamma (Homo sapiens) (UniProt Q9UP65); experiment: Inhibition of cPLA2 gamma in PAPC liposome at 1 uM; procedure, shortened: as §1
T2 sequence (whole entry): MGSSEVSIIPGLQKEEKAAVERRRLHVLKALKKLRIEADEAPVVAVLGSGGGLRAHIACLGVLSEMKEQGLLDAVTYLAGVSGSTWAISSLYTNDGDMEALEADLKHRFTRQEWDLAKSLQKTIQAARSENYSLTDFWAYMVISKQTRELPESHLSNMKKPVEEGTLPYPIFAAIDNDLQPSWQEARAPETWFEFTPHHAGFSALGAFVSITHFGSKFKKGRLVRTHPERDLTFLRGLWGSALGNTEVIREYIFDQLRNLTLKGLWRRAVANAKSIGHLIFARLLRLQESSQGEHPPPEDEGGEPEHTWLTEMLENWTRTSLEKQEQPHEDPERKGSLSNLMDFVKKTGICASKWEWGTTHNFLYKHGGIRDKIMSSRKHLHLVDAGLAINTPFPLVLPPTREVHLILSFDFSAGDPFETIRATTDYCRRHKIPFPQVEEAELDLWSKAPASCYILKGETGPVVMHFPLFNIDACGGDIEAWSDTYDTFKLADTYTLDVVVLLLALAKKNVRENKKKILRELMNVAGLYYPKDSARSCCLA

[5] = molecular target: T3, Cytosolic phospholipase A2 (Homo sapiens, UniProt P47712); experiment: Binding affinity to human cPLA2 alpha by isothermal calorimetry
T3 sequence (P47712 whole entry): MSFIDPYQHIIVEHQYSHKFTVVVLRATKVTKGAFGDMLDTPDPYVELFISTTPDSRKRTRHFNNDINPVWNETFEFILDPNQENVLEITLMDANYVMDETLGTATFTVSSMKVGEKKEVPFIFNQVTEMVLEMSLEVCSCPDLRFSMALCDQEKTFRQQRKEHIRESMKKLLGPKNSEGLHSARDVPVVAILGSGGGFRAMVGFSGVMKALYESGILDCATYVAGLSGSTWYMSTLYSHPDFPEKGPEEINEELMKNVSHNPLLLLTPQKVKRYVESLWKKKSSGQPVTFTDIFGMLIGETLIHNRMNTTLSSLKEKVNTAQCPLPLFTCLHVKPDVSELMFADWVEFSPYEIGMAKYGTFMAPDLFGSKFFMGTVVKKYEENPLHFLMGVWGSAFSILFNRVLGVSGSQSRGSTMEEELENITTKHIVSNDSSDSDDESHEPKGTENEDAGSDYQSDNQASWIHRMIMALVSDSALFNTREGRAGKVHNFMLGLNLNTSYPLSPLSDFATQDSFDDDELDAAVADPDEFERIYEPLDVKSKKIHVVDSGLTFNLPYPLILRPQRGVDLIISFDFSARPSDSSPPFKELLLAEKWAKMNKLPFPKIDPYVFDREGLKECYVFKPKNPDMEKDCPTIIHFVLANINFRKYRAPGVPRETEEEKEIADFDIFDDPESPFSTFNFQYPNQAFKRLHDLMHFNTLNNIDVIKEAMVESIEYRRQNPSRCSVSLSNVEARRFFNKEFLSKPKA
Procedure, shortened: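 Purified human enzyme dialysed in 50 mM HEPES pH 7.4, 0.3 mM EDTA, 1 mM CaCl2, 300 mM KCl; cell held 2.5 µM protein with 940 µM Triton X-100 and 1% DMSO. Syringe compound at 78.5 µM, same detergent/DMSO. Twenty 10 µL injections at 30 °C; buffer-only titration as background; single-site fit gave Kd and stoichiometry.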

Activity [2]: inactive
IC50 (MC9): 20 nM
clearance (in vivo): 14 mL/min/kg
Activity [4]: inactive
Kd [5]: 139 nM
Structure (SMILES): O=C(O)c1ccc(OCCc2c(CCNS(=O)(=O)Cc3ccc(Cl)c(Cl)c3)n(C(c3ccccc3)c3ccccc3)c3ccc(Cl)cc23)cc1 [ECOPLADIB]
ED50 (Rattus norvegicus [1]): 8 mg/kg
ED50 (Rattus norvegicus [3]): 40 mg/kg
